Reference: publication PMC5322940 (Cell, 2016)

Molecular target: CB1 protein (Homo sapiens, UniProt P21554, D324T/DEL307-313/E273K/E323T/H320Y/I317L/I319V/INS325[…]/K326D/Q314A/Q328R/R331I/R340E/S316A/T210A/T283V/T321G/T330A/V329G)
Assay: Affinity mass spectrometry analysis of AM6538
Assay type: binding
Settings: CB1 protein co-purified with AM6538
Outline: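 CB1–flavodoxin fusion expressed in HEK293F and purified in DDM/CHS. Membranes took up 20 µM test compound (3 h, 4 °C), then iodoacetamide; wash and elution buffers also carried test compound. Co-purified complex was desalted on G-25 to strip free ligand. About 1 µg was ultrafiltered (30 kDa cutoff, 13,000 g, 10 min, 4 °C) in 150 mM ammonium acetate, 0.02% DDM, 0.004% CHS; retained complex collected.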

Compound: Cc1c(C(=O)NN2CCCCC2)nn(-c2ccc(Cl)cc2Cl)c1-c1ccc(C#CCCO[N+](=O)[O-])cc1 [AM6538, 4-(4-(1-(2,4-dichlorophenyl)-4-methyl-3-(piperidin-1-ylcarbamoyl)-1H-pyrazol-5-yl)phenyl)but-3-yn-1-yl nitrate]
- Covalent modification of CB1 cysteine residues: no evidence of covalent modification
